This is an account of results in ChEMBL document CHEMBL1148749, “Targeting plague virulence factors: a combined machine learning method and multiple conformational virtual screening for the discovery of Yersinia protein kinase A inhibitors” (J Med Chem, 2007).

The nature of test [1]: Inhibition of Yersinia sp. PKA. An outline of the steps:
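YpkA kinase activity measured by radiological assay with enzyme at 0.15 μM; IC50 values determined from this assay.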

The next test deals with Protein kinase C (PKC). Briefly: Inhibition of PKC. Details: species or system Homo sapiens.
Test [2] is described as follows: Inhibition of MAPK. Also on record: species or system Homo sapiens.

Molecules are shown by their SMILES.

For `O=C1NC(=O)C(=Cc2ccc(Sc3ccc(Cl)cc3)c([N+](=O)[O-])c2)C(=O)N1`, the values for the IC50 (in test [1]; against Protein kinase C (PKC); in test [2]) were 5.87 µM, over 200 µM and 63 µM, respectively.

Consider `O=C1c2ccccc2C(=O)c2cc(S(=O)(=O)Nc3cccc([N+](=O)[O-])c3)ccc21`, for which the IC50 in test [1] was 19.8 µM; on Protein kinase C (PKC), 165 µM; in test [2] it was over 200 µM.

On to `C=CCN1C(=O)NC(=O)/C(=C/c2ccc(-c3cc([N+](=O)[O-])ccc3Cl)o2)C1=O`, for which the figures for the IC50 (in test [1]; against Protein kinase C (PKC); in test [2]) were 9.72 µM, 205.16 µM and 54.5 µM, respectively.

On to `O=C1Nc2ccc(Br)cc2/C1=C1/SC(=S)N(c2cccc(Cl)c2)C1=O`, for which the IC50 in test [1] was 1.81 µM; against Protein kinase C (PKC), over 200 µM; in test [2] it was 2.45 µM.

As a reminder, the IC50 is the concentration that gives 50% inhibition. Low values mean inhibition by little substance, high ones a need for much substance.
